For 35 compounds, inhibition, IC50 and MIC results are on record in ChEMBL document CHEMBL1156888, “The first low microM SecA inhibitors” (Bioorg Med Chem, 2010).

Active and inactive are the calls of the source. The calls are words filed in the database; no cut-off is given here.

Experiment [1] has as its system Escherichia coli. Put plainly: Inhibition of Escherichia coli SecA N-terminal fragment EcN68 assessed as phosphate release at 100 uM by Malachite green assay. The essentials: (§1)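 ATPase of truncated E. coli SecA N68 (lacks C-terminal regulatory domain), 2.25 µg per reaction, with 2 mM ATP in 50 mM Tris-HCl pH 7.6, 20 mM KCl, 20 mM NH4Cl, 1 mM DTT, 2 mM Mg(OAc)2, 10% DMSO. Run at 40 °C for 20 min, stopped with malachite green then citric acid, 40 min at room temperature, A660 read. Activity remaining expressed as percent of compound-free control. At least triplicate, SEM.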

In experiment [2] the test system is Escherichia coli. Put plainly: Inhibition of Escherichia coli SecA N-terminal fragment EcN68 assessed as phosphate release at 30 uM by Malachite green assay. The essentials:
as §1

The test system of experiment [3] is Escherichia coli. Put plainly: Inhibition of Escherichia coli SecA N-terminal fragment EcN68 assessed as phosphate release at 5 uM by Malachite green assay. The essentials:
as §1

Experiment [4] is described as follows: Inhibition of Escherichia coli full length SecA assessed as phosphate release by Malachite green assay. The essentials: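 Full-length SecA (5 µg) in 50 µL with 2 mM ATP, 50 mM Tris-HCl pH 7.6, 20 mM KCl, 20 mM NH4Cl, 1 mM DTT, 2 mM Mg(OAc)2, 10% DMSO; 40 °C, 40 min. Stopped with malachite green then 34% citric acid; 40 min room temperature, A660. Activity as percent of no-compound controls; at least triplicate.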

A short description of experiment [5]: Inhibition of Escherichia coli SecA N-terminal fragment EcN68 assessed as phosphate release by Malachite green assay. The essentials:
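Truncated SecA lacking the C-terminal regulatory domain (2.25 µg) in 50 µL with 2 mM ATP, 50 mM Tris-HCl pH 7.6, 20 mM KCl, 20 mM NH4Cl, 1 mM DTT, 2 mM Mg(OAc)2, 10% DMSO; 40 °C, 20 min. Stopped with malachite green then 34% citric acid; 40 min room temperature, A660. Percent remaining ATPase versus no-compound controls; at least triplicate.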

The test system of experiment [6] is Escherichia coli. Put plainly: Antimicrobial activity against wild type Escherichia coli MC4100 after 10 to 12 hrs. The format is functional, organism-based. The essentials: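 E. coli K-12 wild-type strain MC4100. Log-phase cells (OD600 ~0.5 to 1.0) diluted to OD600 0.05, compounds added from 100% DMSO stocks, final 5% DMSO. Cultured with shaking at 37 °C, 1050 rpm, for 10 to 12 h.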

Experiment [7] concerns Escherichia coli. Put plainly: Antimicrobial activity against permeability mutant Escherichia coli NR698 after 10 to 12 hrs. Type of experiment: functional, organism-based. The essentials:
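Outer-membrane-permeable MC4100 imp4213 mutant; log-phase cells (OD600 ~0.5–1.0) diluted to OD600 0.05, compounds added from 100% DMSO stocks, cultures with 5% DMSO final, shaken at 37 °C, 1050 rpm, 10–12 h.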

On to `Cc1ccc2oc(SCc3ccc(CSc4nc5cc(C)ccc5o4)cc3)nc2c1`, for which the inhibition entry in experiment [1] is “Active”.
Consider `Cc1cccc(NC(=O)c2c(-c3c(Cl)cccc3Cl)noc2C)c1`, for which the inhibition result in experiment [1] is “inactive”.
On to `Cc1onc(-c2c(Cl)cccc2Cl)c1C(=O)Nc1cccc(Cl)c1`, for which the inhibition entry in experiment [1] is “inactive”.
Still for that read-out and setting: the result for `Cc1onc(-c2c(Cl)cccc2Cl)c1C(=O)NCc1cccc(Br)c1` reads “inactive”.
Turning to `N#Cc1c(-c2ccccc2)nc(SCc2ccc(CSC3=NC(=O)C(C#N)C(c4ccccc4)=N3)cc2)[nH]c1=O` (stereo not drawn), the inhibition entry in experiment [1] and in experiment [2] was “Active” throughout.
On to `CCc1ccc(-c2nc(SCc3ccccc3)[nH]c(=O)c2C#N)cc1`, for which the inhibition entry in experiment [2] was “Active”.
Turning to `O=[N+]([O-])c1cccc2oc(SCc3ccc(CSc4nc5c([N+](=O)[O-])cccc5o4)cc3)nc12`, the inhibition result in experiment [1] was “Active”.
Turning to `Cc1onc(-c2c(Cl)cccc2Cl)c1C(=O)NC1CCC(C)CC1` (stereo not drawn), the inhibition result in experiment [1] is “inactive”.
As to `CCc1ccc(C2=NC(SCc3ccc(CSc4nc(-c5ccc(CC)cc5)c(C#N)c(=O)[nH]4)cc3)=NC(=O)C2C#N)cc1` (stereo not drawn), the inhibition result in experiment [1], in experiment [2] and in experiment [3] was “Active” throughout.
Consider `N#Cc1c(-c2ccc(-c3ccccc3)cc2)nc(SCc2ccc(CSC3=NC(=O)C(C#N)C(c4ccc(-c5ccccc5)cc4)=N3)cc2)[nH]c1=O` (stereo not drawn), for which the inhibition result in experiment [1], in experiment [2] and in experiment [3] was “Active” in each case. Further, the half-inhibitory concentration (IC50) (as a rule, the point on the concentration scale where inhibition reaches its midpoint) amounted to 50 µM in experiment [4] and 2000 nM in experiment [5]. Moreover, the MIC result in experiment [6] is “inactive”.
With `N#Cc1c(-c2cccc3ccccc23)nc(SCc2ccccc2)[nH]c1=O`, the inhibition result in experiment [2] was “Active”.
On to `N#Cc1c(-c2ccc(Br)cc2)nc(SCc2ccc(CSC3=NC(=O)C(C#N)C(c4ccc(Br)cc4)=N3)cc2)[nH]c1=O` (stereo not drawn), for which the inhibition entry in experiment [1], in experiment [2] and in experiment [3] was “Active” each time. Further, the IC50 came out at 20 µM in experiment [4] and 2000 nM in experiment [5].
As to `N#Cc1c(-c2cccc3ccccc23)nc(SCc2ccc(CSC3=NC(=O)C(C#N)C(c4cccc5ccccc45)=N3)cc2)[nH]c1=O` (stereo not drawn), the inhibition entry in experiment [1], in experiment [2] and in experiment [3] was “Active” in each case.
Consider `Cc1ccccc1NC(=O)c1c(-c2c(Cl)cccc2Cl)noc1C`, for which the inhibition result in experiment [1] is “inactive”. In addition, the IC50 in experiment [4] was found to be 60 µM.
Regarding `Cc1onc(-c2c(Cl)cccc2Cl)c1C(=O)N1CCOCC1`, the inhibition entry in experiment [1] was “inactive”.
Take `Cc1cccc(C2=NC(SCc3ccc(CSc4nc(-c5cccc(C)c5)c(C#N)c(=O)[nH]4)cc3)=NC(=O)C2C#N)c1` (stereo not drawn): the inhibition entry in experiment [1] and in experiment [2] was “Active” throughout.
For `Cc1onc(-c2c(Cl)cccc2Cl)c1C(=O)Nc1ccc(F)c(Cl)c1`, in experiment [1], the inhibition result was “inactive”.
On the same count and under the same terms, for `Cc1onc(-c2c(Cl)cccc2Cl)c1C(=O)NC1CCCCC1` the value was “inactive”.
In the case of `CC(C)c1ccc(C2=NC(SCc3ccc(CSc4nc(-c5ccc(C(C)C)cc5)c(C#N)c(=O)[nH]4)cc3)=NC(=O)C2C#N)cc1` (stereo not drawn), the inhibition result in experiment [1], in experiment [2] and in experiment [3] was “Active” each time.
Consider `Cc1onc(-c2c(Cl)cccc2Cl)c1C(=O)Nc1ccccc1F`, for which the inhibition entry in experiment [1] is “inactive”.
In the case of `Clc1ccc2oc(SCc3ccc(CSc4nc5cc(Cl)ccc5o4)cc3)nc2c1`, the inhibition result in experiment [1] was “Active”.
Turning to `c1ccc2oc(SCc3ccc(CSc4nc5ccccc5o4)cc3)nc2c1`, the inhibition entry in experiment [1] was “Active”.
Same read-out and setting: for `Cc1ccc(NC(=O)c2c(-c3c(Cl)cccc3Cl)noc2C)c(C)c1` the value was “inactive”; for `Cc1cc(NC(=O)c2c(-c3c(Cl)cccc3Cl)noc2C)ccc1Br`, “inactive”.
Turning to `Cc1onc(-c2c(Cl)cccc2Cl)c1C(=O)N1CCSCC1`, the inhibition result in experiment [1] was “inactive”.
In the case of `Cc1onc(-c2c(Cl)cccc2Cl)c1C(=O)NCc1ccccc1Br`, in experiment [1], the inhibition result was “inactive”.
The same measure, in the same setting: the result for `Cc1onc(-c2c(F)cccc2Cl)c1C(=O)Nc1ccc(Sc2ccccc2)nc1Sc1ccccc1` reads “Active”.
Consider `CC(C)c1ccc(-c2nc(SCc3ccccc3)[nH]c(=O)c2C#N)cc1`, for which the inhibition entry in experiment [2] was “Active”.
Consider `O=[N+]([O-])c1ccc2oc(SCc3ccc(CSc4nc5cc([N+](=O)[O-])ccc5o4)cc3)nc2c1`, for which, in experiment [1], the inhibition entry is “Active”.
Take `N#Cc1c(-c2ccc(-c3ccccc3)cc2)nc(SCc2ccccc2)[nH]c1=O`: in experiment [2], the inhibition entry was “Active”. In experiment [7], the MIC entry is “Active”. Besides, the MIC result in experiment [6] was “inactive”.
As for `N#Cc1c(-c2ccc(Br)cc2)nc(SCc2ccccc2)[nH]c1=O`, the inhibition result in experiment [2] is “Active”.
Consider `COc1ccc(C2=NC(SCc3ccc(CSc4nc(-c5ccc(OC)cc5)c(C#N)c(=O)[nH]4)cc3)=NC(=O)C2C#N)cc1` (stereo not drawn), for which the inhibition result in experiment [1] and in experiment [2] was “Active” throughout.
With `Cc1onc(-c2c(Cl)cccc2Cl)c1C(=O)N1CCCCC1`, in experiment [1], the inhibition entry is “inactive”.
Regarding `Clc1ccc2nc(SCc3ccc(CSc4nc5ccc(Cl)cc5s4)cc3)sc2c1`, the inhibition result in experiment [1] was “Active”.
For the compound `Cc1ccc(C2=NC(SCc3ccc(CSc4nc(-c5ccc(C)cc5)c(C#N)c(=O)[nH]4)cc3)=NC(=O)C2C#N)cc1` (stereo not drawn), the inhibition entry in experiment [1], in experiment [2] and in experiment [3] was “Active” in each case.
